A short description of experiment [1]: S. cerevisiae growth inhibition in permissive medium (OD615), pilot counter-assay for S. cerevisiae lifespan shortening project, permissive growth control (AID 705;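 active = growth inhibition above 25% in both replicates, a cutoff set 3 SD above the mean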). Particulars: OD615, 24 h, at 10 µM, hits give high values. The gist of the method: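 System: engineered DeaD yeast; Medium: permissive raffinose/galactose medium; Compound dosing: 10 µM single dose, 0.25% DMSO; Incubation: 4 h cell pre-growth, 24 h exposure at 30 °C; Technique: OD at 615 nm; Evaluation: growth inhibition from lowered OD615 after 24 h.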

Experiment [2] can be described thus: S. cerevisiae growth inhibition in restrictive medium, OD615, pilot screen, restrictive growth control, yeast lifespan reduction project (AID 706;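 active = growth inhibition above a set limit, 3 SD over mean compound inhibition, in both replicates, cut at about 43% in these data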;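 also: modified DeaD lifespan yeast strain shifted to restrictive glucose medium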). Particulars: OD615, 48 h, at 10 µM, hits give high values. The gist of the method:
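Material: modified S. cerevisiae; buffer or medium: CSMM-D glucose medium; doses: one concentration, 10 µM final, 0.25% DMSO; incubation: 48 h compound exposure at 30 °C; detection: optical density at 615 nm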

Experiment [3] in a line: doxorubicin toxicity protection in MRP-1 cells – H69AR cells, CellTiter-Glo, duplicate, MRP-1 activator project, pilot screen (AID 807).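 Also: compound pretreatment 18-22 h then 72 h combined with doxorubicin; 0% = doxorubicin alone and 100% = vehicle without doxorubicin.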 Particulars: H69AR viability with doxorubicin, CellTiter-Glo luminescence; at 10 µM; hits give high values. Background: ATP-based viability assays read luminescence as a measure of living cells.
Experiment [4] is described as follows: viability of HCT116 without oncogenic beta-catenin – human colon tumor cells, pilot screen (AID 823;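 active = cell viability at or below a set limit in both duplicate runs, the limit being the all-compound median minus 4 SD, cut at about 23% in these data, passing the limit was not always enough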;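 also: 0% = wells killed by 20 µM Hyamine and 100% = untreated DMSO cell wells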). Particulars: HCT116 beta-catenin knockout viability, CellTiter-Glo, 60 h; at 10 µM; hits give low values.
Experiment [5] in a line: viability of PTEN-null HCT116 cells – cell-based, HCT116 clonal line, CellTiter-Glo, pilot screen (AID 824;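 active = viability at or below 27.92% in each of two runs, the all-compound median minus 4 SD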;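 also: 0% = 20 µM Hyamine control and 100% = vehicle cell control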). Particulars: HCT116 PTEN-deleted viability, 60 h, at 10 µM, hits give low values.
Experiment [6] is described as follows: RAM pathway blockade in budding yeast – dse1pr::URA3 reporter, 5-FOA selection, pilot screen (AID 869;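 active = inhibition over a set limit, the all-compound mean plus 3 SD, in both replicate runs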;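 also: 0% = DMSO wells with no growth and 100% = 10 µM 1-NA-PP1 with full growth; RAM network block rescues cells from 5-FOA so hits raise OD615 growth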). Particulars: S. cerevisiae dse1pr::URA3 5-FOA growth, OD615, 2 d; at 10 µM; hits give high values; strain carries analog-sensitive mutant Cbk1 kinase.
Experiment [7] is described as follows: RAM signaling pathway blockade in yeast – S. cerevisiae, Pdr1DBD-CYC8 efflux-inhibited sensitized strain, primary screen (AID 1298;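 active = RAM network inhibition above 8.4% in each of two replicates, 3 SD over the compound average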;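 also: 0% = DMSO untreated cells without growth and 100% = 10 µM 1-NA-PP1 full growth; higher means more yeast growth rescued from 5-FOA killing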). Particulars: S. cerevisiae cbk1-as DSE1-URA3 strain, 5-FOA growth OD615, 2 d; at 50 µM; hits give high values.

Molecules are shown by their SMILES. Unmarked numbers belong to inactive results. Results filed as inconclusive are left out. Activity calls are given as the source filed them.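 The calls were made as follows, unless noted: active = viability increase at or above a cutoff of the median across tested compounds plus 3 SD (cut at about 8.5% in these data, passing the limit was not always enough); inconclusive = some gains above the cutoff, reason not given; inactive = the rest.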

The term viability denotes a read-out of living cells in per cent, often relative to untreated cells. By inhibition is commonly meant the drop in the measured response relative to a control, in per cent. For the molecule `COc1ccc2c(Cl)c(-c3nnc(SCC(N)=O)n3C)sc2c1`, the growth inhibition is -2.31% in experiment [1] and 11.7% in experiment [2]. Moreover, in experiment [3], the viability increase was -2.99%. In addition, the viability in experiment [4] is 106%; in experiment [5] it was 94%. Besides, the inhibition in experiment [6] was 1.43%. Besides, the RAM network inhibition in experiment [7] is 0.69%.
On to `Cc1ccc(OCC(=O)O)c(-n2nc3ccccc3n2)c1`, for which the growth inhibition in experiment [1] is -10.3%; in experiment [2] it was 0.43%. In experiment [3], the viability increase is 0.43%. Also, the results for the viability in experiment [4] and in experiment [5] were 89.9% and 102%, respectively. Besides, the inhibition in experiment [6] was 2.7%. In addition, in experiment [7], the RAM network inhibition was 2.69%.
Take `CCn1nnc(NC(=O)c2ccc(C(C)(C)C)cc2)n1`: the growth inhibition in experiment [1] was -24.7%; in experiment [2], -6.88%. Moreover, in experiment [3], the viability increase is -0.53%. Besides, the figures for the viability in experiment [4] and in experiment [5] were 90.2% and 90.9%, respectively. Moreover, the inhibition in experiment [6] was 1.79%. Moreover, the RAM network inhibition in experiment [7] was -0.37%.
For `COc1ccc(OC)c(C2C(C(=O)Nc3ccccc3OC)=C(C)Nc3nc(CCCO)nn32)c1` (stereo not drawn), the growth inhibition in experiment [1] is 4.07%; in experiment [2] it was -1.39%. For the same molecule, in experiment [3], the viability increase is -2.08%. The viability was 98.9% in experiment [4] and 96.8% in experiment [5]. Besides, the inhibition in experiment [6] is 3.86%. Besides, the RAM network inhibition in experiment [7] is 4.26%.
`Cc1onc(-c2ccccc2Cl)c1C(=O)Nc1ccc(OCC(=O)N2CCOCC2)cc1`: the values for the growth inhibition in experiment [1] and in experiment [2] were 2.78% and 5.62%, respectively. The viability increase in experiment [3] is -2.3%. In addition, the viability is 104% in experiment [4] and 99.5% in experiment [5]. Moreover, the inhibition in experiment [6] is 1.5%. In experiment [7], the RAM network inhibition is 5.11%.
`CCOC(=O)C1CCN(CC(O)COc2ccc(C(C)=O)cc2)CC1` (stereo not drawn): the growth inhibition in experiment [1] is -1.86%; in experiment [2], -5.14%. The viability increase in experiment [3] is -0.88%. Moreover, the viability in experiment [4] was 97.6%; in experiment [5] it was 91.6%. Further, the inhibition in experiment [6] was 0.87%. The RAM network inhibition in experiment [7] is 2.51%.
Regarding `CCc1nc(SCC(=O)Nc2ccc(C(=O)O)cc2)n[nH]1`, the growth inhibition in experiment [1] was 11.2%; in experiment [2], 0.705%. The viability increase in experiment [3] is -1.05%. Also, the viability in experiment [4] was 94.7%; in experiment [5], 98.4%. Further, the inhibition in experiment [6] was -0.24%. Besides, the RAM network inhibition in experiment [7] was -2.73%.
Take `O=C(CSc1nc2ccccc2c(=O)n1-c1ccccc1)N1CCN(CCO)CC1`: the growth inhibition in experiment [1] was -8.67%; in experiment [2] it was -3.58%. The viability increase in experiment [3] was -2.9%. The viability is 99.5% in experiment [4] and 98.6% in experiment [5]. Moreover, the inhibition in experiment [6] is 0.595%. Also, the RAM network inhibition in experiment [7] was 1.04%.
In the case of `C=C(C)CSc1nc2c(c(=O)[nH]c(=O)n2C)n1Cc1ccccc1`, the growth inhibition in experiment [1] is -16.7%; in experiment [2] it was -22.9%. Also, in experiment [3], the viability increase was 3.2%. Besides, the viability in experiment [4] is 83.8%; in experiment [5], 78.3%. The inhibition in experiment [6] is 2.96%. Further, in experiment [7], the RAM network inhibition is 7.74%.
`OCCCc1nc2n(n1)C(c1cccs1)C=C(c1ccccc1)N2` (stereo not drawn): the growth inhibition is -17.7% in experiment [1] and -5.79% in experiment [2]. Besides, the viability increase in experiment [3] was -4.73%. Moreover, the viability was 83.6% in experiment [4] and 84.7% in experiment [5]. Besides, the inhibition in experiment [6] was 3.25%. The RAM network inhibition in experiment [7] is 3.92%.
With `CN(C)Cc1nc2c([nH]1)c(=O)n(C)c(=O)n2C`, the figures for the growth inhibition in experiment [1] and in experiment [2] were -6.75% and -18%, respectively. Also, the viability increase in experiment [3] is -1.31%. Also, the figures for the viability in experiment [4] and in experiment [5] were 95.1% and 92.7%, respectively. Besides, the inhibition in experiment [6] is 1%. The RAM network inhibition in experiment [7] is 4.51%.
With `CCOc1ccc(Nc2ncnc3c2cnn3-c2ccccc2)cc1`, the growth inhibition in experiment [1] is -3.8%; in experiment [2], 3.48%. In experiment [3], the viability increase was 2.06%. Also, the viability is 106% in experiment [4] and 108% in experiment [5]. Further, the inhibition in experiment [6] was 1.29%. For the same molecule, the RAM network inhibition in experiment [7] was 2.91%.
`O=C(C1CCN(S(=O)(=O)c2cccc3cccnc23)CC1)N1CC=C(c2ccccc2)CC1`: the growth inhibition in experiment [1] was 6.34%; in experiment [2], 9.98%. Besides, in experiment [3], the viability increase was -2.61%. In addition, the figures for the viability in experiment [4] and in experiment [5] were 79.9% and 83%, respectively. The inhibition in experiment [6] was 1.93%. Further, the RAM network inhibition in experiment [7] was 2.07%.
Regarding `COc1ccc(O)c(-c2[nH]ncc2C(=O)c2ccccc2C)c1`, the growth inhibition in experiment [1] is -7.88%; in experiment [2], -5.12%. Further, in experiment [3], the viability increase was -0.59%. Besides, the viability is 100% in experiment [4] and 98.5% in experiment [5]. Besides, the inhibition in experiment [6] is -0.045%. Besides, the RAM network inhibition in experiment [7] was -0.67%.
Turning to `CCOC(=O)c1[nH]c(C)c(C(=O)N(CC)CC)c1C`, the growth inhibition in experiment [1] is -10.8%; in experiment [2], -5.69%. For the same molecule, in experiment [3], the viability increase was 0.21%. For the same molecule, the viability in experiment [4] was 97%; in experiment [5], 107%. The inhibition in experiment [6] is 1.27%. In addition, the RAM network inhibition in experiment [7] was -0.57%.
With `CSc1oc(-c2ccc(F)cc2)nc1S(=O)(=O)c1ccccc1`, the results for the growth inhibition in experiment [1] and in experiment [2] were -2.16% and 0.385%, respectively. In addition, the viability increase in experiment [3] is -1.13%. For the same molecule, the viability in experiment [4] was 97.2%; in experiment [5], 93.7%. Moreover, the inhibition in experiment [6] was 0.585%. In addition, in experiment [7], the RAM network inhibition was 4.67%.
Take `Cc1ccc(-c2cc3c(nn2)-c2ccccc2C3=O)cc1`: the figures for the growth inhibition in experiment [1] and in experiment [2] were -17% and -5.93%, respectively. In experiment [3], the viability increase is -6.54%. In addition, the viability in experiment [4] was 53.4%; in experiment [5] it was 49.6%. In addition, the inhibition in experiment [6] is 4.56%. Further, the RAM network inhibition in experiment [7] was 7.67%.
As for `CSC1=N/C(=C\c2ccccc2F)C(=O)S1`, the values for the growth inhibition in experiment [1] and in experiment [2] were -23.1% and -24.4%, respectively. Also, the viability increase in experiment [3] is -2.19%. For the same molecule, the values for the viability in experiment [4] and in experiment [5] were 102% and 104%, respectively. In addition, the inhibition in experiment [6] was 0.435%. Besides, the RAM network inhibition in experiment [7] was -0.79%.
On to `Cc1onc(-c2ccccc2Cl)c1C(=O)OCn1nnc2ccccc2c1=O`, for which the growth inhibition in experiment [1] is -5.29%; in experiment [2], -2.08%. Moreover, in experiment [3], the viability increase is -1.94%. Further, the viability in experiment [4] was 84.4%; in experiment [5] it was 87.3%. Also, the inhibition in experiment [6] is 2.41%. The RAM network inhibition in experiment [7] was 7.77%.
On to `Cc1cc(CN2C(=O)c3ccccc3C2=O)cc(N2CCOCC2)c1`, for which the growth inhibition was -9.23% in experiment [1] and -10.3% in experiment [2]. Also, the viability increase in experiment [3] was -2.19%. Further, the viability is 95% in experiment [4] and 87.7% in experiment [5]. For the same molecule, the inhibition in experiment [6] is 0.76%. The RAM network inhibition in experiment [7] was 1.4%.
In the case of `CC(=O)Nc1ccc2nc(-c3cccs3)[nH]c2c1`, the growth inhibition in experiment [1] is -5.51%; in experiment [2], -15.4%. In addition, in experiment [3], the viability increase was -2.88%. Besides, the figures for the viability in experiment [4] and in experiment [5] were 97.8% and 90.3%, respectively. For the same molecule, in experiment [6], the inhibition is 2.38%. The RAM network inhibition in experiment [7] is 4.66%.
Regarding `COc1ccc(OC)c(CCNC(=O)Cn2sc3nc(C)cc(C)c3c2=O)c1`, the growth inhibition in experiment [1] was 18.3%; in experiment [2] it was 70.4% (active). Moreover, the viability increase in experiment [3] is -8.04%. Besides, the viability in experiment [4] is 2.27% (active); in experiment [5], 4.4% (active). In experiment [6], the inhibition is 1.38%. The RAM network inhibition in experiment [7] is 11.3%.
Regarding `Cc1cc2cc(CCNC(=O)c3c(-c4ccccc4Cl)noc3C)c(=O)[nH]c2cc1C`, the growth inhibition was -14.1% in experiment [1] and -2.13% in experiment [2]. Further, in experiment [3], the viability increase was -3.71%. For the same molecule, the viability in experiment [4] is 94.9%; in experiment [5], 94.7%. In experiment [6], the inhibition is 1.85%. In addition, the RAM network inhibition in experiment [7] is 3.43%.
On to `CCOC(=O)c1[nH]c2ccccc2c1NC(=O)CC(C)(C)C`, for which the growth inhibition in experiment [1] was 5.14%; in experiment [2] it was -9.95%. The viability increase in experiment [3] is -3.69%. Moreover, the viability was 99.4% in experiment [4] and 96% in experiment [5]. In addition, the inhibition in experiment [6] is 1.65%. Moreover, in experiment [7], the RAM network inhibition was 1.45%.

These data come from PubChem BioAssay.
